# Reference: ChEMBL document CHEMBL3352265, “Potentially bioactive organotin(IV) compounds: synthesis, characterization, in vitro bioactivities and interaction with SS-DNA” (Eur J Med Chem, 2014)
# Active and inactive are the calls of the source. No cut-off for these calls is given here.
# Experiments:
# Aspergillus flavus [1] = assay: Antifungal activity against Aspergillus flavus FCBP 0064 after 7 days by disc diffusion method; type: functional, organism-based
# Procedure, shortened: (§1)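 Disc diffusion on SDA. Fungi cultured at 28 °C for 24 h. 4 mm discs received compound at 40 mg/mL stock in DMSO. DMSO served as negative control, terbinafine as positive control. Plates incubated at 28 °C for 7 days. Growth diameter (mm) measured and inhibition calculated against the negative control. MIC taken as the lowest concentration with no growth.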
# Staphylococcus aureus [2] = assay: Antibacterial activity against Staphylococcus aureus ATCC 6538 at 40 mg/mL after 24 hrs by disc diffusion method; type: functional
# Procedure, shortened: (§2)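 Disc diffusion. Strains grown in nutrient broth at 37 °C for 24 h. 1% culture (about 10^6 CFU/mL) mixed into nutrient agar at 45 °C and poured. 4 mm paper discs received compound at 40 mg/mL stock in DMSO; final concentrations tested were […]. DMSO served as negative control, roxithromycin and cefixime as positive controls. Triplicate plates incubated at 37 °C for 24 h. Complete-inhibition zone diameter (mm) recorded as the mean of 3.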
# Escherichia coli [3] = assay: Antibacterial activity against Escherichia coli ATCC 15224 at 40 mg/mL after 24 hrs by disc diffusion method; type: functional; procedure, shortened: as §2
# Salmonella typhimurium [4] = assay: Antibacterial activity against Salmonella typhimurium ATCC 14028 at 40 mg/mL after 24 hrs by disc diffusion method; type: functional; details: Salmonella enterica subsp. enterica serovar Typhimurium; procedure, shortened: as §2
# [5] = system: Agrobacterium tumefaciens; assay: Antitumor activity against Agrobacterium tumefaciens -induced tumor at 100 ug/ml after 21 days by potato disc bioassay technique; type: functional
# Procedure, shortened: (§3)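 Potato disc assay with 48 h culture of A. tumefaciens At-10. Inoculum contained compound at […]. Red-skinned potatoes sterilized in 0.1% HgCl2; 8 mm × 4 mm discs placed ten per 1.5% agar plate, […] each. Incubated at 28 °C in the dark for 21 days, in triplicate. Discs stained with Lugol's and tumors counted. Percent inhibition calculated against the negative control.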
# Aspergillus niger [6] = assay: Antifungal activity against Aspergillus niger FCBP 0198 at 40 mg/mL after 7 days by disc diffusion method; type: functional; procedure, shortened: as §1
# Klebsiella aerogenes [7] = assay: Antibacterial activity against Enterobacter aerogenes ATCC 13048 after 18 hrs by microdilution method; type: functional, organism-based
# Procedure, shortened: (§4)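 Broth microdilution. Twofold dilutions in culture broth at […]. Each well inoculated with bacterial suspension (10^8 CFU/mL, about 10^5 CFU/well). Sterility control and growth control (broth plus DMSO) included. Incubated at 36 °C for 18 h, in triplicate. MIC taken as the lowest concentration inhibiting growth, given in micrograms per mL.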
# Aspergillus niger [8] = assay: Antifungal activity against Aspergillus niger FCBP 0198 after 7 days by disc diffusion method; type: functional, organism-based; procedure, shortened: as §1
# Escherichia coli [9] = assay: Induction of Escherichia coli pBR322 DNA damage assessed as open circular form at 1 ug/ml after 60 mins by gel electrophoresis
# [10] = system: Agrobacterium tumefaciens; assay: Antitumor activity against Agrobacterium tumefaciens -induced tumor at 10 ug/ml after 21 days by potato disc bioassay technique; type: functional; procedure, shortened: as §3
# Escherichia coli [11] = assay: Induction of Escherichia coli pBR322 DNA damage assessed as open circular form at 1000 ug/ml after 60 mins by gel electrophoresis
# Aspergillus flavus [12] = assay: Antifungal activity against Aspergillus flavus FCBP 0064 at 40 mg/mL after 7 days by disc diffusion method; type: functional; procedure, shortened: as §1
# Mucor [13] = assay: Antifungal activity against Mucor FCBP 0400 at 40 mg/mL after 7 days by disc diffusion method; type: functional; procedure, shortened: as §1
# Escherichia coli [14] = assay: Antibacterial activity against Escherichia coli ATCC 15224 after 18 hrs by microdilution method; type: functional; procedure, shortened: as §4
# [15] = system: Agrobacterium tumefaciens; assay: Antitumor activity against Agrobacterium tumefaciens -induced tumor at 1000 ug/ml after 21 days by potato disc bioassay technique; type: functional; procedure, shortened: as §3
# Klebsiella aerogenes [16] = assay: Antibacterial activity against Enterobacter aerogenes ATCC 13048 at 40 mg/mL after 24 hrs by disc diffusion method; type: functional; procedure, shortened: as §2
# Aspergillus fumigatus [17] = assay: Antifungal activity against Aspergillus fumigatus FCBP 66 after 7 days by disc diffusion method; type: functional, organism-based; procedure, shortened: as §1
# Artemia salina = assay: Cytotoxicity in brine shrimp assessed as mortality after 24 hrs; type: functional
# Bacillus spizizenii [18] = assay: Antibacterial activity against Bacillus subtilis ATCC 6633 at 40 mg/mL after 24 hrs by disc diffusion method; type: functional; procedure, shortened: as §2
# [19] = system: Bordetella bronchiseptica; assay: Antibacterial activity against Bordetella bronchiseptica ATCC 4617 after 18 hrs by microdilution method; type: functional; procedure, shortened: as §4
# Escherichia coli [20] = assay: Induction of Escherichia coli pBR322 DNA damage assessed as open circular form at 100 ug/ml after 60 mins by gel electrophoresis
# Bacillus spizizenii [21] = assay: Antibacterial activity against Bacillus subtilis ATCC 6633 after 18 hrs by microdilution method; type: functional; procedure, shortened: as §4
# Staphylococcus aureus [22] = assay: Antibacterial activity against Staphylococcus aureus ATCC 6538 after 18 hrs by microdilution method; type: functional; procedure, shortened: as §4
# Mucor [23] = assay: Antifungal activity against Mucor FCBP 0400 at 40 mg/mL by disc diffusion method; type: functional, organism-based; procedure, shortened: as §1
# [24] = system: Bordetella bronchiseptica; assay: Antibacterial activity against Bordetella bronchiseptica ATCC 4617 at 40 mg/mL after 24 hrs by disc diffusion method; type: functional; procedure, shortened: as §2
# Aspergillus fumigatus [25] = assay: Antifungal activity against Aspergillus fumigatus FCBP 66 at 40 mg/mL after 7 days by disc diffusion method; type: functional; procedure, shortened: as §1
# Escherichia coli [26] = assay: Induction of Escherichia coli pBR322 DNA damage assessed as open circular form at 10 ug/ml after 60 mins by gel electrophoresis
# Salmonella typhimurium [27] = assay: Antibacterial activity against Salmonella typhimurium ATCC 14028 after 18 hrs by microdilution method; type: functional; details: Salmonella enterica subsp. enterica serovar Typhimurium; procedure, shortened: as §4
Substance,MIC (Aspergillus flavus [1]),inhibition zone (IZ) (Staphylococcus aureus [2]),inhibition zone (IZ) (Escherichia coli [3]),inhibition zone (IZ) (Salmonella typhimurium [4]),Activity [5],inhibition zone (IZ) (Aspergillus niger [6]),MIC (Aspergillus niger [8]),Activity (Escherichia coli [9]),Activity [10],Activity (Escherichia coli [11]),inhibition zone (IZ) (Aspergillus flavus [12]),inhibition zone (IZ) (Mucor [13]),Activity [15],inhibition zone (IZ) (Klebsiella aerogenes [16]),MIC (Aspergillus fumigatus [17]),LD50 (Artemia salina),inhibition zone (IZ) (Bacillus spizizenii [18]),Activity (Escherichia coli [20]),MIC (Mucor [23]),inhibition zone (IZ) [24],further results
Diphenylstannanediyl bis(4-(2-methoxyphenylamino)-4-oxobutanoate,6.25 µg/mL,16 mm,14 mm,0 mm,62.2%,30 mm,1.56 µg/mL,Active,43.9%,Active,26 mm,22 mm,85.3%,15 mm,6.25 µg/mL,0.403 µg/mL,17 mm,Active,6.25 µg/mL,11 mm,MIC (Klebsiella aerogenes [7]): 150 µg/mL; MIC (Escherichia coli [14]): 25 µg/mL; MIC [19]: 200 µg/mL; MIC (Bacillus spizizenii [21]): 100 µg/mL; MIC (Staphylococcus aureus [22]): 100 µg/mL; inhibition zone (IZ) (Aspergillus fumigatus [25]): 32 mm; Activity (Escherichia coli [26]): Active
N-[(2-methoxyphenyl)]-4-oxo-4-[(trimethylstannyl)oxy]butanamide,50 µg/mL,25 mm,26 mm,23 mm,54.8%,28 mm,12.5 µg/mL,Active,30.2%,Active,28 mm,24 mm,69.9%,20 mm,50 µg/mL,1.09 µg/mL,27 mm,Active,50 µg/mL,26 mm,MIC (Klebsiella aerogenes [7]): 50 µg/mL; MIC (Escherichia coli [14]): 25 µg/mL; MIC [19]: 12.5 µg/mL; MIC (Salmonella typhimurium [27]): 25 µg/mL; MIC (Bacillus spizizenii [21]): 25 µg/mL; MIC (Staphylococcus aureus [22]): 50 µg/mL; inhibition zone (IZ) (Aspergillus fumigatus [25]): 22 mm; Activity (Escherichia coli [26]): Active
N-[(2-methoxyphenyl)]-4-oxo-4-[(triphenylstannyl)oxy]butanamide,6.25 µg/mL,0 mm,0 mm,0 mm,54.9%,40 mm,3.12 µg/mL,Active,32.2%,Active,26 mm,23 mm,77.5%,11 mm,6.25 µg/mL,0.793 µg/mL,0 mm,Active,6.25 µg/mL,32 mm,MIC (Klebsiella aerogenes [7]): 25 µg/mL; MIC [19]: 12.5 µg/mL; inhibition zone (IZ) (Aspergillus fumigatus [25]): 28 mm; Activity (Escherichia coli [26]): Active
Di-tert-butylstannanediyl bis[4-(2-methoxyphenylamino)-4-oxobutanoate],100 µg/mL,17 mm,24 mm,26 mm,71.5%,24 mm,100 µg/mL,Active,53.4%,Active,20 mm,14 mm,92.4%,40 mm,100 µg/mL,3.11 µg/mL,40 mm,Active,100 µg/mL,30 mm,MIC (Klebsiella aerogenes [7]): 6.25 µg/mL; MIC (Escherichia coli [14]): 12.5 µg/mL; MIC [19]: 12.5 µg/mL; MIC (Salmonella typhimurium [27]): 6.25 µg/mL; MIC (Bacillus spizizenii [21]): 12.5 µg/mL; MIC (Staphylococcus aureus [22]): 12.5 µg/mL; inhibition zone (IZ) (Aspergillus fumigatus [25]): 18 mm; Activity (Escherichia coli [26]): Active
N-[(2-methoxyphenyl)]-4-oxo-4-[(tricyclohexylstannyl)oxy]butanamide,150 µg/mL,0 mm,9 mm,8 mm,57.4%,0 mm,200 µg/mL,inactive,36.5%,inactive,18 mm,18 mm,80.9%,0 mm,150 µg/mL,0.493 µg/mL,0 mm,inactive,150 µg/mL,0 mm,MIC (Escherichia coli [14]): 200 µg/mL; MIC (Salmonella typhimurium [27]): 200 µg/mL; inhibition zone (IZ) (Aspergillus fumigatus [25]): 16 mm; Activity (Escherichia coli [26]): inactive
N-[(2-methoxyphenyl)]-4-oxo-4-[(triethylstannyl)oxy]butanamide,0.78 µg/mL,28 mm,34 mm,26 mm,70.3%,48 mm,0.78 µg/mL,Active,48.3%,Active,46 mm,34 mm,84.1%,22 mm,0.78 µg/mL,0.881 µg/mL,36 mm,Active,0.78 µg/mL,38 mm,MIC (Klebsiella aerogenes [7]): 6.25 µg/mL; MIC (Escherichia coli [14]): 6.25 µg/mL; MIC [19]: 6.25 µg/mL; MIC (Salmonella typhimurium [27]): 6.25 µg/mL; MIC (Bacillus spizizenii [21]): 6.25 µg/mL; MIC (Staphylococcus aureus [22]): 50 µg/mL; Activity (Escherichia coli [26]): Active
